# Source: PubChem BioAssay (Broad Institute)
# SUMO Mot1 rescue: SUMOylation pathway inhibition by Mot1-301 growth rescue; S. cerevisiae Mot1-301 growth rescue, ATP luminescence, 38.5C; percent above DMSO median, 100 means doubled; growth rescue, % at 18.8 µM; 320,000 tested, 1% active;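 active = every valid replicate shows activation above 250% relative to neutral control wells; inactive = the rest, any valid replicate at or below 250%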;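 also: OY570 slx delta 5 strain wells were the positive control but not used for scaling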
# Cneo AK release: causes C. neoformans cell lysis. lysis activity, % at 15 µM. AID 651654. 360,000 tested, 0.2% active. adenylate kinase release luminescence, 4 h; normalised: neutral wells 0, clomiphene wells 100;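 active = mean lysis activity across replicates of at least 80%, whatever share of replicates individually reach that level; inactive = mean lysis activity below 80%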
#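 read-out = cell lysis signal | test system = log-phase Cryptococcus neoformans yeast cells | input = cells at 5 × 10^6 per mL | medium = fresh YPD growth medium | signal = luminescent adenylate kinase detection reagent | timing = 4 h at 37 °C static, read 1 h later | dosing = single dose | controls = Clomiphene as positive lysis control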
# C2C12 statin: suppressors of simvastatin-induced myotoxicity in C2C12 myotubes. ATP luminescence, 48 h; scaled: DMSO 0, geranylgeraniol control 100. rescue of ATP level, % at 7.49 µM. 330,000 tested, 0.78% active. AID 602340;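 active = mean ATP rescue above about 67%, or every replicate alone reaching that limit, limit read from the data, passing the limit was not always enough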;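 also: myotubes were challenged with 10 µM simvastatin during compound exposure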
# Yeast Mot1 SUMO: yeast SUMO pathway inhibition in dose response | shares compounds with SUMO Mot1 rescue | S. cerevisiae Mot1-301 galactose growth, ATP luminescence, 24 h; -100 = growth of slx-deleted rescue strain | growth activity, percent, % at 42 µM | 2,300 tested, under 10 active | AID 493004;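 active = Signal drops as the depositor expects, and the fitted half-maximal dose is no more than ten times the top valid tested dose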;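 also: more negative values mean stronger growth rescue toward the control strain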
# Starred values were filed as active, the others as inactive; ? = inconclusive; / = no result shown; + = active, no number. The list is not random: actives were taken first. Their share in the collection is about 1.5%.
SMILES,SUMO Mot1 rescue,Cneo AK release,C2C12 statin,Yeast Mot1 SUMO
O=C(C[C@@H]1CC[C@H]2[C@@H](COC[C@@H](O)CN2Cc2nccs2)O1)NCc1ccc(F)cc1,/,-2,-24,/
COc1ccccc1N1CCN(C(=O)c2ccc(-c3ccccc3)cc2)CC1,+,-7,5,0
CN(C)c1ccc(/C=N\Nc2ccccn2)cc1,458*,-1,6,-1
N#Cc1c2ccc([N+](=O)[O-])cc2[n+]([O-])n1-c1ccccc1,384*,-2,7,-1
O=C(Nc1ccc(Cl)cc1Cl)c1cccc(N2C(=O)C=CC2=O)c1,550*,-6,/,-3
CC(C)NC(=O)N(C)C[C@H]1Oc2ccc(NC(=O)C3CCCCC3)cc2CC(=O)N([C@H](C)CO)C[C@@H]1C,/,4,-19,/
CCCNC(=O)C[C@H]1C[C@@H]2c3cc(NS(C)(=O)=O)ccc3O[C@@H]2[C@H](CO)O1,/,18,7,/
Cc1ccc(CN2CCN(/N=C/c3ccc(C(=O)O)cc3)CC2)c(C)c1,4,/,/,/
O=C(c1ccc([N+](=O)[O-])o1)N1CCN(c2nc3c(Cl)cccc3s2)CC1,769*,/,?,-1
CCC(=O)N1[C@@H]2Cn3c(ccc(/C=C/c4ccccc4)c3=O)[C@H]1[C@@H](C(=O)N(C)C)[C@@H]2CO,/,1,20,/
CO[C@H]1CN(C)C(=O)c2cc(NC(=O)c3ccccc3F)ccc2OC[C@@H](C)N(C)C[C@H]1C,/,0,-13,/
CN(C)CCNC(=S)Nc1ccccc1Cl,5,4,3,/
O=C(Nc1ccc(S(=O)(=O)NC2=NCCCCC2)cc1)c1ccc(C(F)(F)F)cc1,451*,/,/,-1
CCCOC(=O)C1=C(C)N(C)C(=O)NC1c1cc2c(cc1[N+](=O)[O-])OCO2 (configuration not stated),354,-2,5,/
Cn1ncc(C#N)c1NC(=O)C1CC(c2ccc(Cl)c(Cl)c2)=NO1 (configuration not stated),-13,-1,9,/
CCOC(=O)c1c(C)[nH]c(C=Nc2ccc(OC)cc2)c1O,-17,-8,-2,/
O=C(C[C@@H]1CC[C@H](NC(=O)c2ccc3c(c2)OCO3)[C@H](CO)O1)NCc1ccc(F)cc1,/,79,11,/
COC(=O)C1(Cc2cc(-c3ccccc3)no2)CCN(C(=O)OC(C)(C)C)CC1,+,-1,-4,0
CCC(=O)Nc1ccc(C(=O)CN2C(=O)NC3(CCOc4ccccc43)C2=O)cc1 (configuration not stated),-4,3,6,/
CC(C)(C)C(CCl)C(=O)NN=C(c1ccccc1)c1ccccc1 (configuration not stated),-11,-2,3,/
Cc1cc(C(=O)OCC(=O)Nc2cccc(S(N)(=O)=O)c2)c2ccccc2n1,647*,-1,/,0
CS(=O)(=O)Nc1ccccc1C(=O)Nc1ccccc1C(=O)N1CCCC1,-11,3,5,/
O=C(CCNS(=O)(=O)c1ccc(Cl)cc1)N1CCN(c2ncccn2)CC1,/,6,5,/
Cc1cccc2cc(COC(=O)c3ccccc3)c(=O)[nH]c12,/,-5,-7,/
COCCN(C(=O)CSc1nnc(-c2ccc(C)cc2)n1N)c1c(N)n(Cc2ccccc2)c(=O)[nH]c1=O,516*,9,4,0
SMILES,SUMO Mot1 rescue,Cneo AK release,C2C12 statin,Yeast Mot1 SUMO
COCCNC(=O)C(c1cccs1)N(CCc1ccccc1)C(=O)Cn1nnc2ccccc21 (configuration not stated),-5,2,15,/
COc1ccc(Nc2cc(NCCCO)c([N+](=O)[O-])c3nonc23)cc1,382*,-4,-10,0
CCC/C(=C1/c2ccccc2C(=O)N1c1ccccc1)c1ccc(O[C@@H]2CCCCO2)cc1,11,0,-3,/
O=C(Nc1ccc(CN2CCOCC2)cc1)c1ccccc1F,50,-3,/,/
COc1ccc(NC(=O)Nc2ccc3c(c2)C(=O)N([C@@H](C)CO)C[C@H](C)[C@H](CN(C)S(=O)(=O)c2cn(C)cn2)OCCCC[C@@H](C)O3)cc1,/,-2,/,/
C[C@H]1CCCCO[C@H](CN(C)C(=O)c2ccccc2)[C@@H](C)CN([C@@H](C)CO)C(=O)c2cc(NC(=O)Nc3ccc(C(F)(F)F)cc3)ccc2O1,/,-2,/,/
CCOC(=O)C1=C(C)N(CCCC(=O)O)C(=O)NC1c1ccccc1Cl (configuration not stated),-12,/,/,/
COc1cc(NC(=O)CCN2CCN(Cc3ccccc3)CC2)cc(OC)c1,696*,0,12,0
O=C1N[C@H](Cc2ccccc2)COCn2nncc2CC[C@H]1Cc1ccccc1,/,1,/,/
Cc1ccc(NC(=O)CCS(=O)(=O)c2ccc3nc(C)sc3c2)cc1,524*,4,4,0
CC(C)C(OC(=O)CN1C(=O)COc2ccccc21)C(=O)NC1CCCC1 (configuration not stated),784*,-1,-10,0
O=C1OCCN1S(=O)(=O)Nc1ccccc1,-7,5,11,/
CCN(CC)c1ccc(Nc2cc3n(c(=O)n2)CCc2cc(OC)c(OC)cc2-3)cc1,+,/,/,0
O=C(N[C@@H]1CC[C@H](CCNC(=O)C2CCCC2)O[C@H]1CO)c1ccccn1,/,-4,-3,/
Cc1c(Cl)cccc1NC(=S)NCCCN(C)C,393*,11,/,0
C/C=C/c1ccc([C@H]2[C@@H](CNC(C)C)N(C(=O)c3ccccn3)[C@H]2CO)cc1,/,-9,1,/
CC1(C)N=C(N)N=C(N)N1c1cc(Cl)ccc1Cl,/,-1,4,/
C[C@H]1CCCCO[C@@H](CN(C)Cc2ccc(C(=O)O)cc2)[C@@H](C)CN([C@@H](C)CO)C(=O)c2cc(NS(=O)(=O)c3ccc(Cl)cc3)ccc2O1,/,-2,/,/
O=C(C[C@H]1C=C[C@H](NC(=O)C2CCC2)[C@H](CO)O1)NCc1ccncc1,/,-1,-4,/
O=Nc1c(-c2cccc([N+](=O)[O-])c2)nc2ncccn12,556*,-3,/,0
COc1ccc(NC(=O)N[C@@H]2CC[C@@H](CCNC(=O)Cc3ccncc3)O[C@H]2CO)cc1,/,-1,0,/
CCCc1nnc(NC(=O)COc2ccc3c(c2)OCO3)s1,8,4,2,/
O=C(O)c1ccc(S(=O)(=O)N2CCN(c3ccccn3)CC2)cc1,763*,0,1,0
CC(C)NC(=O)Nc1ccc2c(c1)C(=O)N([C@H](C)CO)C[C@@H](C)[C@H](CN(C)C(=O)c1ccncc1)OCCCC[C@@H](C)O2,/,-1,/,/
COc1ccc(CCNC(=O)CCNC(=O)c2ccco2)cc1,1,0,-4,/
SMILES,SUMO Mot1 rescue,Cneo AK release,C2C12 statin,Yeast Mot1 SUMO
Cc1ccc(C(C(=O)NCc2ccco2)N(C(=O)Cn2nnc3ccccc32)c2ccccc2)o1 (configuration not stated),-15,2,12,/
C[C@@H]1CCCCO[C@H](CN(C)S(=O)(=O)c2cn(C)cn2)[C@@H](C)CN([C@@H](C)CO)C(=O)c2cc(NC(=O)Nc3ccc(C(F)(F)F)cc3)ccc2O1,/,-1,31,/
Cc1cc(C)nc(SCC2COc3ccccc3O2)n1 (configuration not stated),393*,0,-5,1
[O-][n+]1onc2c1CCc1nnc(-c3ccccc3)cc1-2,11,-1,/,/
Cc1cc(C)cc(OCC(=O)NC2CCCc3ccccc32)c1 (configuration not stated),461*,/,/,0
Cc1ccc(C(=O)O)cc1N=Cc1cc(Br)cc(Br)c1O,858*,/,/,0
O=C(COc1ccc(Cl)cc1)NCCCNC(=O)c1ccccn1,565*,0,-23,0
